Screening data (PubChem BioAssay)
Shown are actives, neighbours in structure and some others; about 4.6% of the full set was active somewhere.
Calb biofilm kill: clotrimazole potentiators killing C. albicans biofilm, primary screen, 4-compound mixtures. C. albicans biofilm persisters + clotrimazole, fluorescence viability; primary screen in compound mixtures of four per well. inhibition, % at 7.6 µM. hit rate 0.02% among 120,000. AID 1242, 2008;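 active means inhibition above 30.3% in the primary screen of four-compound pools, then above 30% when the compound was retested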;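 further: compounds exposed to preformed 24 h biofilms for 48 h; 0% = untreated biofilm control and 100% = clotrimazole plus chlorhexidine kill blank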
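Test system: C. albicans CAF4-2 wild-type biofilms; buffer or medium: RPMI/MOPS medium, pH 7.0; schedule: 24 h biofilm formation, then 48 h compound exposure, 37 °C; detection: Alamar Blue fluorescence; measure: percent inhibition of biofilm viability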
Hck Nef HTS: inhibitors of Nef-activated human Hck kinase, primary screen, biochemical, Z-Lyte FRET, 384-well, Hck-YEEI; Tyrosine-protein kinase HCK (Homo sapiens), P08631; inhibition, % at 20 µM; Recombinant Hck-YEEI plus Nef, Z-Lyte FRET kinase assay; hit rate 0.68% among 220,000;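 active means Hck-Nef kinase inhibition above about 50%, limit read from the data; inactive means inhibition below that limit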;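 further: 0% = DMSO with Hck plus Nef and 100% = Hck alone without Nef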
Target sequence (P08631 whole entry, looked up): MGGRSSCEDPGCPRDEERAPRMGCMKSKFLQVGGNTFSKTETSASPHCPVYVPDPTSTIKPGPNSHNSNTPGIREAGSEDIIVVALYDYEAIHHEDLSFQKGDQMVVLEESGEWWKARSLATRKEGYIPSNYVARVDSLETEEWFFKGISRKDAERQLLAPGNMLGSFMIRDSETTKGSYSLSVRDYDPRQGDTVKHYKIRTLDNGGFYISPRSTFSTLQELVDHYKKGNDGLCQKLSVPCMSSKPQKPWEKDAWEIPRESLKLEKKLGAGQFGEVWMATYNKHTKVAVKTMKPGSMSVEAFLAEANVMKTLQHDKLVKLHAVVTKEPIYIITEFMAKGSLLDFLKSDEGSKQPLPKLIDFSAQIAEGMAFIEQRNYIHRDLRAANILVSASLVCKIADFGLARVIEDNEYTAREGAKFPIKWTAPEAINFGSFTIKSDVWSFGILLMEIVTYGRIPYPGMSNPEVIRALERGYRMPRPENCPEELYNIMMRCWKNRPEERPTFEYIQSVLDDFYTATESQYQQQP
Arbovirus anti: antivirals against arbovirus infection, primary screen, cell-based, full library, 10K replicate subset. arbovirus infection cell-based antiviral screen. inhibition, % at 10 µM. hit rate 0.37% among 200,000. AID 1251, 2008; in the data active means inhibition above about 30%
RAM inhibit: inhibitors of the yeast RAM network, primary screen, dse1pr::URA3 reporter, 5-FOA selection | inhibition, % at 50 µM | hit rate 1.8% among 190,000 | S. cerevisiae dse1pr::URA3 reporter, 5-FOA growth OD615, 2 d; analog-sensitive cbk1-as2 kinase mutant strain | AID 868, 2007;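 active means inhibition above a set limit, 3 SD over mean compound inhibition, cut at about 8.4% in these data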;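 further: 0% = DMSO-only wells with no growth and 100% = 10 µM 1-NA-PP1 full growth; inhibition rescues growth on 5-FOA so higher OD means more RAM inhibition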
WT yeast gro inh: growth inhibition of WT strain, primary screen, mitochondrial fusion inhibitor project, WT and mutant strains, chemical genetic; mitochondrial fusion phenotypic screen; inhibition, % at 10 µM; hit rate 2.1% among 190,000; in the data active means inhibition above about 58%; tested in S. cerevisiae
p47phox inh: p47phox/p22phox peptide binding inhibitors, primary screen, biochemical, uHTS, NADPH oxidase regulatory subunit; fluorescence polarization, 2 h; AID 1274, 2008; hit rate 0.53% among 220,000; Neutrophil cytosol factor 1 (Homo sapiens), P14598; inhibition, % at 24.7 µM;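 active means inhibition above about 30%, limit read from the data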;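 further: 0% = p47phox with labelled peptide and 100% = labelled peptide alone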
The depositor's hits bear a star; · = no result shown.

SMILES	Calb biofilm kill	Hck Nef HTS	Arbovirus anti	RAM inhibit	WT yeast gro inh	p47phox inh
COc1cc(C(=O)OCC(=O)NC2CCS(=O)(=O)C2)ccc1OCc1c(C)noc1C (stereo not given)	9	-1	-14	2	-34	-4
CC(=O)N(Cc1cc(=O)[nH]c2ccccc12)c1cccc(C)c1	·	1	2	3	65*	-7
COc1cc(/C=N/NC(=O)c2sc3nc(C)cc(C)c3c2N)ccc1O	16	51*	·	·	·	-6
Cc1oc(-c2ccc(Cl)cc2)cc1-c1nn2c(-c3ccoc3C)nnc2s1	·	59*	6	2	2	-48
O=C(Nc1ccccc1-c1ccccc1)c1ccc(NC(=O)c2ccco2)cc1	·	-23	-21	6	·	-14
Cc1cccc(OCCNC(=O)c2ccc(Oc3ccc(C(F)(F)F)cc3[N+](=O)[O-])cc2)c1	·	-1	-5	6	15	12
CC(C)C[C@H](NC(=O)c1[nH]cnc1C(=O)Nc1ccccc1)C(=O)OC(C)(C)C	12	16	·	·	·	-9
N#Cc1c(F)cccc1NCc1cccs1	19	6	·	·	·	-18
Cc1ccc(NC(=S)NCCSc2ccc(Cl)cc2)c(C)c1	10	2	-42	11*	73*	0
CCOC(=O)c1cc(CC)sc1NC(=O)c1cc(OC)c(OC)c(OC)c1	·	1	4	11*	-3	-13
CCOC(=O)c1sc(N)c(C#N)c1CSc1nnc(C2CCCCC2)n1N	·	2	-1	0	-1	-14
O=C(CSc1ccc2c(c1)OCCO2)NCCc1ccc(Cl)cc1Cl	11	0	0	8.4*	53	-10
Cc1cc(C)nc(SCC(N)=O)n1	11	-8	·	·	·	0
O=C(Nc1cccc(S(=O)(=O)Nc2ccccc2F)c1)c1ccc2ccccc2n1	-4	26	12	5	87*	-16
CCOC(=O)c1c(C)oc2c1c(C(c1ccccc1)N1CCOCC1)c(O)c1ccccc12 (stereo not given)	·	28	-37	3	67*	2
Cc1ccccc1OCCCCc1c(C)n[nH]c1C	·	1	18	-1	76*	-4
Cc1ccccc1N(CC(=O)Nc1ccc(S(=O)(=O)N2CCOCC2)cc1)S(C)(=O)=O	-11	-8	4	0	-1	-1
Cc1occc1-c1nnc(-c2cc([N+](=O)[O-])cc([N+](=O)[O-])c2)o1	15	21	-13	1	23	-2
CCOC(=O)c1ccc(NC(=S)N2CCSC2c2c(F)cc(F)cc2F)cc1 (stereo not given)	17	2	41*	3	27	-9
O=C(N/N=C/c1ccc(OCC(=O)N2CCOCC2)cc1)c1ccccc1Cl	12	2	-3	0	4	-8
COc1ccc(CNC(=O)c2noc(C)c2[N+](=O)[O-])cc1	21	0	12	0	11	33*
Cc1nnc(SCc2cc(=O)[nH]c(/N=C(\N)Nc3ccccc3Sc3ccccc3)n2)s1	14	21	-4	9.0*	4	0
COc1ccc(N=C2S/C(=C\c3ccc(C)o3)C(=O)N2CC(C)C)cc1	·	-1	-2	11*	9	0
Cc1ccc(OCC(=O)OCC(=O)c2c(N)n(C)c(=O)n(C)c2=O)cc1C	·	1	7	2	0	-13
CC(=O)N(Cc1cccs1)Cc1cc2ccc(C)c(C)c2nc1Cl	2	12	-4	3	22	-5
SMILES	Calb biofilm kill	Hck Nef HTS	Arbovirus anti	RAM inhibit	WT yeast gro inh	p47phox inh
COc1ccc(N(C(=O)C(C)C)S(=O)(=O)c2cccc3cccnc23)cc1	8	2	-2	1	-11	59*
Cc1cc(C)nc(/N=C(\N)N2CCc3ccccc32)n1	7	-11	9	0	-4	5
Cc1ccc(NC(=O)CN2C(=O)N/C(=C/c3ccc(N4CCOCC4)cc3)C2=O)cc1	17	12	-16	8.8*	11	-10
CCCC[n+]1c(-c2ccc(Cl)cc2Cl)csc1Nc1ccccc1	12	2	-9	0	68*	2
Cc1ccccc1OCC(=O)Nc1ccccc1N1CCC(C)CC1	9	6	-13	0	65*	-3
Cc1ccc(NC(=O)N2N=C(c3ccc(F)cc3)CC2c2ccc(F)cc2)cc1 (stereo not given)	16	3	15	3	77*	0
CC(C)(C)C1CCC2(CC1)Nc1cccc3cccc(c13)N2	·	0	-14	8.9*	18	-15
O=C(Nc1ccccc1C(=O)O)/C(=C/c1ccc([N+](=O)[O-])cc1)NC(=O)c1ccc(Br)o1	5	0	14	5	1	-15
O=C(NCc1ccccn1)NC12CC3CC(CC(C3)C1)C2	·	-21	14	1	-5	-2
O=C(COC(=O)c1cccc(Cl)c1)Nc1cc(Cl)ccc1Oc1ccccc1	21	-1	0	10*	19	-5
Cc1nn(C)c(C)c1NC(=O)CCCSc1nc(-c2ccco2)cc(C(F)(F)F)n1	17	4	0	0	18	-1
CCCCCCCOC(=O)c1nc(Cl)c(Cl)c(N)c1Cl	1	1	-5	4	85*	1
COc1ccc(NC(=O)c2cc3cccc(OC)c3oc2=Nc2ccc(C(=O)O)cc2)cc1OC	5	33	31*	1	-11	-9
CCCN(CC1CC1)C(=O)COC(=O)c1ccc2c(c1)C(=O)N(c1ccc(OCC)cc1)C2=O	10	25	16	11*	-11	16
COc1ccc(NC(=S)NCCc2ccc(Cl)cc2)c(OC)c1	·	0	4	0	67*	-14
NC(N)=N/N=C/c1ccc(OCc2ccccc2Cl)cc1	·	3	-42	3	62*	5
CCCc1cc(=O)oc2cc(C)c(CN3CCCC3)c(O)c12	·	2	4	0	-19	-12
COc1ccc(C)cc1S(=O)(=O)NCCC1=CCCCC1	·	-1	6	1	5	-3
CCOP(=O)(OCC)c1nc(-c2cccc3ccccc23)oc1NCc1ccccc1	·	3	-4	6	-15	-16
CC1CCN(c2c([N+](=O)[O-])nn(-c3ccc4c(c3)OCCO4)[n+]2[O-])CC1	·	1	8	4	2	0
Brc1ccc2[nH]c3c(c2c1)CCC3	18	4	·	·	·	-8
O=C(c1ccc(NC(=S)Nc2ccc(Cl)c(Cl)c2)cc1)N1CCCC1	25	0	13	1	80*	-17
